Results collected from several papers.
Target: Fibroblast growth factor receptor 2 (FGFR2, Homo sapiens, UniProt P21802)

SMILES	assay	conditions	measurement	value
N#Cc1ccc(NC(=O)Nc2ccccc2)cc1	cell-free assay, competition with immobilised ligand	25 µM	remaining binding	100%
CC(C)S(=O)(=O)c1ccc2nccc(Nc3ccc4sc(C5CCCC5)nc4c3)c2c1	enzyme activity, inhibitor	1 µM	activity vs control	110%
COc1ccc2oc(-c3ccc4nc(N)oc4c3)c/c(=N\c3ccccc3NC(=O)CCN)c2c1	binding	1 µM	remaining binding	95%
CO[C@@H]1[C@H](N(C)C(=O)c2ccccc2)C[C@H]2O[C@]1(C)n1c3ccccc3c3c4c(c5c6ccccc6n2c5c31)C(=O)NC4	enzyme activity, inhibitor	1 µM	inhibition	42%
CN1CCN(C(=O)c2ccc(NC(=O)Nc3ccc(N(C)c4ccnc(Nc5ccc(CS(C)(=O)=O)cc5)n4)cc3)cc2)CC1	binding, competition with immobilised ligand	1 µM	remaining binding	99%
C1=C/COCc2cc(ccc2OCCN2CCCC2)Nc2nccc(n2)-c2cccc(c2)COC/1	binding	0.1 µM	remaining binding	94%
CCCCC(=O)Nc1ccc(-c2ccc3ncn(CCC)c(=O)c3c2)cn1	binding, competition with immobilised ligand	0.5 µM	remaining binding	86%
C=CC(=O)N1CCC([C@@H]2CCNc3c(C(N)=O)c(-c4ccc(Oc5ccccc5)cc4)nn32)CC1	cell-free assay	1 µM	inhibition	14%
Cc1ccc(NC(=O)c2ccnc(C(F)(F)F)c2)cc1-c1cc(OCCO)nc(N2CCOCC2)c1	binding, competition with immobilised ligand	1 µM	remaining binding	91%
